ABHD4 inh: inhibitors of mouse ABHD4 | Q8VD66 | purified mABHD4, FP-Rh probe fluorescence polarization | inhibition, % at 8.92 µM | actives 0.54% (n = 370,000);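 active means inhibition exceeding the mean over every tested compound plus 3 SD, cut at about 30% in these data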
Target sequence (Q8VD66 whole entry, looked up): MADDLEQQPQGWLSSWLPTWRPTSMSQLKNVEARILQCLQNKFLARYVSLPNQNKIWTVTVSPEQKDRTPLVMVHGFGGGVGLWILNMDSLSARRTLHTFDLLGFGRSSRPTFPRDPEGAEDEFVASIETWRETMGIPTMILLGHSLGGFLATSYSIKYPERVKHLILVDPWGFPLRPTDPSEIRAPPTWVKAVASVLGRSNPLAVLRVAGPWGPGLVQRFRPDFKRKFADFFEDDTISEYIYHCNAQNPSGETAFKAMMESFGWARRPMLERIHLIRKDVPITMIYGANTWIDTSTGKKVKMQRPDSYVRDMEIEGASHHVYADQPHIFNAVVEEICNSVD
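Assay system: mouse ABHD4 enzyme, wild type / Also added: fluorescent activity-based probe FP-Rh / Doses: single nominal dose of 8.92 µM, 0.89% DMSO final / Timing: 45 min compound pre-incubation plus 60 min probe step, 25 °C / Signal: FP readout, ex 525 nm / em 598 nm / Control set: S159A mutant/DMSO as 100%, compound-well median as 0%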
PAFAH1B3 FP inh: blocks human PAF acetylhydrolase 1B catalytic subunit 3; actives 0.28% (n = 340,000); inhibition, % at 3.39 µM; recombinant PAFAH1B3, FP-rhodamine probe, fluorescence polarization;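 active means inhibition above the screen-wide average of all tested compounds plus 3 SD, cut at about 25% in these data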
pPAFAH FP inh: inhibitors of human plasma PAF acetylhydrolase (pPAFAH); inhibition, % at 3.39 µM; AID 463082; recombinant pPAFAH, FP-rhodamine probe fluorescence polarization; actives 1.5% (n = 330,000);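 active means inhibition above the mean inhibition across the screen plus 3 SD, cut at about 25% in these data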;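 further: inhibitors block binding of the rhodamine activity-based probe so polarization drops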
HTRA1 inhibitor: HTRA1 (human) protease inhibition; recombinant HTRA1, FP-rhodamine activity-based probe, fluorescence polarization; actives 0.5% (n = 340,000); inhibition, % at 5.96 µM; Q92743; in the data active means inhibition above about 36%
PAFAH2 FP inh: PAFAH2 (human) inhibition; Q99487; recombinant PAFAH2, FP-rhodamine activity probe, fluorescence polarization; inhibition, % at 3.39 µM; actives 0.99% (n = 340,000); AID 492956;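 active means inhibition above the mean over all tested compounds plus 3 SD, cut at about 30% in these data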;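 further: inhibitors block probe labeling of enzyme so polarization drops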
PAFAH1B2 inh: blocks human PAF acetylhydrolase 1b catalytic subunit 2 | P68402 | recombinant PAFAH1B2, FP-rhodamine activity probe, fluorescence polarization | inhibition, % at 3.39 µM | actives 1.2% (n = 340,000) | AID 492953;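 active means inhibition above the mean of all tested compounds plus 3 SD, cut at about 24% in these data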
Target sequence (P68402 whole entry, looked up): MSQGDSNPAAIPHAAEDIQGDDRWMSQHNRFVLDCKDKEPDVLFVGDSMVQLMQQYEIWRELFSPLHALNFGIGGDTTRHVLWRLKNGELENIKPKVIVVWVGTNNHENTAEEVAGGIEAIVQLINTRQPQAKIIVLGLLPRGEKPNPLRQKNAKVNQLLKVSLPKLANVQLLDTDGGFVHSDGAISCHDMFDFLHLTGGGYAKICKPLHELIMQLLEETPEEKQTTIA
PAFAH1B3 confirm: confirmation of human PAFAH1B3 inhibitors; recombinant PAFAH1B3, FP-Rh activity-based probe, fluorescence polarization; actives 30% (n = 390); inhibition, % at 3.39 µM; shares compounds with PAFAH1B3 FP inh; AID 493032;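 active means average inhibition over triplicate runs above the hit cutoff set in the earlier primary screen, cut at about 25% in these data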
HTRA1 conf: confirmation of human HTRA1 inhibitors; shares compounds with HTRA1 inhibitor; recombinant HTRA1, FP-rhodamine activity-based probe, fluorescence polarization; inhibition, % at 5.96 µM; actives 66% (n = 1,600);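 active means mean inhibition over three repeats above a set limit taken from the earlier primary screen, cut at about 37% in these data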;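 further: inhibitors block probe binding so polarization drops and inhibition rises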
ABHD4 confirm: confirmation of mouse ABHD4 inhibitors; AID 720658; actives 55% (n = 1,800); shares compounds with ABHD4 inh; inhibition, % at 8.92 µM; purified mABHD4, FP-Rh probe fluorescence polarization;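 active means mean inhibition across replicates above the hit cutoff set in the primary screen, cut at about 30% in these data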
A number is an active result; . = inactive; / = no result given. Shown are actives, neighbours in structure and some others; about 2.8% of the full set was active somewhere.

SMILES	ABHD4 inh	PAFAH1B3 FP inh	pPAFAH FP inh	HTRA1 inhibitor	PAFAH2 FP inh	PAFAH1B2 inh	PAFAH1B3 confirm	others
CCOc1ccccc1/C=C\c1nc(O)c([N+](=O)[O-])c(=O)[nH]1	.	28	.	.	.	.	.
O=C(CSc1nnnn1-c1ccc(F)cc1)c1ccc(O)c(O)c1	30	.	31	41	.	.	/	HTRA1 conf=53;ABHD4 confirm=.
C[C@H]1Cn2nnc(-c3ccccc3)c2Cn2c3ccccc3c(=O)n21	.	/	/	/	/	/	/
Cc1[nH]n(-c2ncc(-c3ccccc3)s2)c(=O)c1C(c1ccc(Br)cc1)C(C#N)C#N (stereo unspecified)	51	.	27	39	.	.	/	HTRA1 conf=.;ABHD4 confirm=43
CN(Cc1cc(Cl)cc(Cl)c1O)Cc1c(O)ccc2ccccc12	30	.	/	52	.	.	/	HTRA1 conf=62;ABHD4 confirm=.
C=CCN1[C@H](CO)[C@H](c2ccc(C#CC3(O)CCCC3)cc2)[C@@H]1C#N	.	/	/	/	/	/	/
CCCCNC(=O)C[C@H]1C(=O)N(Cc2ccc(OC)cc2)C2=CCCCC[C@@]21C(=O)OC	.	/	/	/	/	/	/
Cc1ccc2nc(-c3ccccn3)c(NC3CCCC3)n2c1	.	.	.	37.8	.	.	/	HTRA1 conf=37.9
O=C1c2ccccc2S(=O)(=O)N1CCCN1C(=O)c2ccccc2S1(=O)=O	.	30	/	.	.	.	.
ON=C1c2ccccc2-c2ccc(O)cc21	.	36.7	/	.	.	.	27.7
O=C1c2ccccc2C(=O)c2c1ccc(O)c2O	74.3	30.0	/	75.8	.	.	.	HTRA1 conf=92.9;ABHD4 confirm=88.0
CN(C)CC(=O)N[C@@H]1C[C@@H]2O[C@@H](CO)CC[C@@H]2O[C@@H]1CCc1ccc(C2=CCCCC2)cc1	.	/	/	/	/	/	/
COc1ccc(Cn2cc(CN3[C@@H](C)COc4cc(Br)ccc4S3(=O)=O)nn2)cc1	.	/	/	/	/	/	/
CCCCNS(=O)(=O)CC1NCc2ccccc21 (stereo unspecified)	.	/	/	/	/	/	/
Cc1ccc(/C=C2/C(=O)c3ccc(C(=O)O)cc3C2=O)o1	34.3	25.8	/	.	.	.	.	ABHD4 confirm=.
Nc1ccc(C(=O)OCCCc2nc3cc4ccccc4cc3[nH]2)cc1	.	.	.	.	.	.	/
Cn1nnnc1N=N/C(=N/Nc1ccccc1)c1ccccc1	.	.	.	42	.	.	/	HTRA1 conf=.
COc1ccc(C(=O)Nc2ccc(S(=O)(=O)N3CCCCC3)cc2)cc1OC	.	.	.	.	.	.	/
CC(C)[C@H]1/C(=C/C2CC2)N2C(=O)C[C@@H](c3ccccc3)N=C2N1Cc1ccc2c(c1)OCO2	.	/	/	/	/	/	/
COc1ccc(OC)c(-c2oc3ccccc3c(=O)c2O)c1	.	.	.	.	.	.	/
Cc1ccc(NC2=CC(=O)C(=O)c3ccccc32)cc1	37.8	25.5	.	.	.	.	.	ABHD4 confirm=.
COc1cc(NC(=O)c2cc(-c3ccccc3)nc3c2cnn3C(C)C)cc(OC)c1OC	/	26	.	.	.	.	.
O=c1oc(-c2ccc(O)c(O)c2)cc2cc(O)cc(O)c12	51.4	28.5	.	55.5	.	.	28.0	HTRA1 conf=124.4;ABHD4 confirm=36.2
CN(C)c1ccc(N/C=C/C(=O)c2ccco2)cc1	44	.	28	47	.	.	/	HTRA1 conf=.;ABHD4 confirm=.
CCN(CC)c1ccc(NC2=C(Cl)C(=O)c3ccccc3C2=O)cc1	/	25.8	.	.	.	.	35.6
SMILES	ABHD4 inh	PAFAH1B3 FP inh	pPAFAH FP inh	HTRA1 inhibitor	PAFAH2 FP inh	PAFAH1B2 inh	PAFAH1B3 confirm	others
O=C(NCCc1ccccc1F)c1cc2ccccn2n1	.	/	/	/	/	/	/
O=C(COC(=O)CNC(=O)c1ccc(Br)cc1)NCCC1=CCCCC1	.	.	.	.	.	.	/
CC1(NC(=O)c2cc(Cl)nc3ccccc23)CCS(=O)(=O)C1 (stereo unspecified)	.	35	.	.	.	.	.
COc1cccc(/C=N/NC(=O)c2ccc(-c3ccccc3)cc2)c1O	.	.	.	.	.	.	/
Oc1ccc(NCc2ccc(OCc3ccccc3)cc2)cc1	53	.	/	47	.	.	/	HTRA1 conf=.;ABHD4 confirm=.
COC(=O)C[C@@H]1CC[C@@H]2[C@@H](COc3ccc(NC(=O)Nc4cccc(Cl)c4)cc3C(=O)N2C)O1	.	/	/	/	/	/	/
O=C1c2[nH]nc(-c3ccccc3)c2C(c2ccc(F)cc2)N1Cc1ccccc1 (stereo unspecified)	.	/	/	/	/	/	/
O=Nc1c(O)c2ccccc2c2ccccc12	50.6	93.9	.	61.5	.	.	66.3	HTRA1 conf=78.1;ABHD4 confirm=57.9
CCCC(=O)NC1=C(Cl)C(=O)c2ccccc2C1=O	.	37.6	/	.	.	.	.
CCN(CC)C(=O)CC[C@H]1CC[C@]2(CCCN(S(C)(=O)=O)C2)O1	.	/	/	/	/	/	/
O=C(COC(=O)c1ccccc1C(=O)N1CCN(c2ccc(F)cc2)CC1)NCc1ccccc1	.	.	.	.	.	.	/
O=C1C(Cl)=C(Nc2ccc(O)cc2)C(=O)c2ccccc21	41.0	26.9	.	.	.	.	.	ABHD4 confirm=54.0
O=C(N/N=C/c1cc(Br)c(O)c(Br)c1)C1CC1	.	.	.	.	.	.	/
CCCCCCSc1cccc(-c2nc3ccc(C)cn3c2NC2CCCCC2)c1	.	.	.	.	.	.	/
C/C(=N/Nc1ccc([N+](=O)[O-])cc1)c1c[nH]c2ccccc12	.	36.1	/	45.8	.	.	.	HTRA1 conf=81.2
Cc1ccc(NC(=O)Cn2nnc(-c3ccccc3F)n2)cc1C	.	/	/	/	/	/	/
Cc1nn(-c2ccc(F)cc2)c2nc(N)c(C#N)c(-c3ccc(O)c(O)c3)c12	.	36.4	/	59.2	.	.	.	HTRA1 conf=62.3
COc1ccc2ccccc2c1C(O)c1nccn1C (stereo unspecified)	40	39	.	39	45	32	/	HTRA1 conf=.;ABHD4 confirm=88
CCOc1ccc(C(=O)Nc2ccc(N3CCN(C(C)=O)CC3)cc2)cc1[N+](=O)[O-]	.	.	.	.	.	.	/
COc1ccc(C2NC(C(=O)O)Cc3c2[nH]c2ccccc32)cc1OC (stereo unspecified)	.	.	.	.	.	.	/
O=C(COC(=O)c1ccc([N+](=O)[O-])cc1)NC1CCCC1	.	.	.	.	.	.	/
CCCCn1c(NC(=O)c2ccc(Br)o2)c(S(=O)(=O)c2ccccc2)c2nc3ccccc3nc21	.	50	.	.	.	.	.
O=C1Nc2ccc(Br)cc2C12NNc1ccccc1O2 (stereo unspecified)	.	27.4	29.4	49.1	.	.	.	HTRA1 conf=61.6
CC(=O)N1CCCN(S(=O)(=O)c2ccc3c(c2)n(C)c(=O)c(=O)n3C)CC1	.	/	/	/	/	/	/
O=C(Cn1ncc(Cl)c(Cl)c1=O)NC1CCCCC1	.	28.9	.	.	.	.	.

Compound activity as filed in PubChem BioAssay.
